Runt-SMMHC FRET: inhibitors of human RUNX1 Runt domain binding to CBFb-SMMHC; Cerulean-Runt/Venus-CBFb-SMMHC FRET ratio 530/480, 1 h; 220,000 tested, 0.74% active; inhibition, % at 20 µM;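 active = mean inhibition across duplicate retests at 20 µM reaching about 50%, limit read from the data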;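 also: inhibitors lower the FRET ratio by blocking Runt binding to CBFb-SMMHC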
Hck-Nef inh: blocks Nef-activated human Hck kinase; P08631; Recombinant Hck-YEEI plus Nef, Z-Lyte FRET kinase assay; inhibition, % at 20 µM; 220,000 tested, 0.68% active; AID 463187;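 active = Hck-Nef kinase inhibition above about 50%, limit read from the data; inactive = inhibition below that limit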
Target sequence (P08631 whole entry, looked up): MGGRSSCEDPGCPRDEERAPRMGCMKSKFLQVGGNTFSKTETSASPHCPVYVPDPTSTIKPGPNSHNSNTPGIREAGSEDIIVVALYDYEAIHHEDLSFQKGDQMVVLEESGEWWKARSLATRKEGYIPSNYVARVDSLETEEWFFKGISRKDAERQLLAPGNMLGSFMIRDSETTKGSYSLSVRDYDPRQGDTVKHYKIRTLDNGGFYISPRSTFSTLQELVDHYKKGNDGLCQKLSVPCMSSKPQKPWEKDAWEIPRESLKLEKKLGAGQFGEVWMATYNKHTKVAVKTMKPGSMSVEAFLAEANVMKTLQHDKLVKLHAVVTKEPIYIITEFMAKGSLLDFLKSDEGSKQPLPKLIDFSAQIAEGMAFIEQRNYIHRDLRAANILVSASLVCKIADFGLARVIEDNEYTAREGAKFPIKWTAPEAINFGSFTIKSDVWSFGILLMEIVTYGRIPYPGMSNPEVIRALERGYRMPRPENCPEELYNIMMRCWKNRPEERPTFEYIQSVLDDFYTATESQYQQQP
TNF death inh: blocks TNF-alpha induced death of Jurkat FADD-/- cells; 220,000 tested, 0.068% active; Jurkat FADD-/- TNF necroptosis rescue, ATP luminescence, 24 h; 0 = TNF only, 100 = no-TNF cells; activation (protection from cell death), % at 10 µM;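 active = activation, meaning protection from cell death, of at least 50% relative to plate controls; inactive = activation below 50%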;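 also: necroptosis triggered by 40 ng/mL TNF-alpha added together with compound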
Runt-CBFb FRET: blocks binding of human RUNX1 Runt domain to CBFb. Q01196+Q13951. Cerulean-Runt/Venus-CBFb FRET ratio 530/480, 1 h. inhibition, % at 20 µM. 220,000 tested, 0.46% active. AID 1496;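 active = inhibition over about 50% at 20 µM in the single-dose screen, limit read from the data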
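Assay system: Cerulean-Runt domain fusion protein, energy donor; Signal: fluorescence energy transfer, 422 nm excitation, 530/480 nm emission; Timing: 1 h compound exposure, room temperature; Control set: unlabeled CBFb; Medium: Tris buffer pH 7.5 with salts and BSA; Compound: single test concentration of 20 µM, 1% DMSO final; Probe or stimulus: Venus-CBFb 100 nM.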
RanGTP-Impb inh: disruptors of Ran-importin-beta complex formation – biochemical, FRET, CFP-Ran, YFP-importin-beta, homogeneous, primary screen; inhibition, % (test concentration not listed); 300,000 tested, 1.1% active; cell-free CFP-Ran/YFP-importin-beta FRET ratio; AID 2216;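 active = more than half of the replicate wells show a fall in the fluorescence ratio signal beyond about 16%, limit read from the data, passing the limit was not always enough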
L929 necroptosis: L929 zVAD cell death inhibition; L929 zVAD necroptosis rescue, ATP luminescence, 24 h; with zVAD 60 µM; viability rescue, % at 10 µM; 220,000 tested, 0.38% active; AID 1377;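 active = activation, scaled between plate controls, above about 75%, limit read from the data; inactive = activation under that limit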
Numbers stand for hits; n = inactive; x = not tested or not shown. An excerpt weighted towards active compounds, which were near 2.1% of everything screened.

SMILES	Runt-SMMHC FRET	Hck-Nef inh	TNF death inh	Runt-CBFb FRET	RanGTP-Impb inh	L929 necroptosis
Cc1cc(C)c(C(CC(=O)c2cccs2)C(C#N)C#N)c(C)c1 (stereo unspecified)	n	n	n	n	n	n
COC(C(=O)Nc1cccc(F)c1)c1ccccc1 (stereo unspecified)	n	n	79	n	n	n
CN(C)c1cc(=O)n2c(n1)SCCC2	n	n	n	x	72	n
O=C(Cc1nc2ccccc2s1)c1ccc(O)cc1O	114	n	n	n	n	n
COc1ccc(C2/C(=C(/O)c3ccc4c(c3)CC(C)O4)C(=O)C(=O)N2CCCN2CCOCC2)cc1OC (stereo unspecified)	x	x	x	x	n	x
Cn1c2ccccc2c(=O)c2ccc(C#Cc3ccccn3)cc21	x	x	x	x	96.7	x
COc1ccc(CNC(=O)c2coc(=O)c3ccccc23)cc1	n	n	n	n	n	n
COc1ccc(C(=O)/C=C2/Sc3cc4c(cc3N2C)OCO4)cc1	n	n	n	n	n	n
N#Cc1c(NCCCO)nc(NCc2ccccc2)c2c1CCN(Cc1ccccc1)C2	n	n	n	n	89	n
CN1/C(=C\C(=O)c2cccs2)C(C)(C)c2ccccc21	85.5	n	n	n	17.7	n
C/C(=N/NC(=O)c1ccccc1)c1ccc(NC(=O)C(F)(F)F)cc1	n	n	n	n	31	n
CC(=O)Oc1ccc(C23CC4CC(CC(C4)C2)C3)cc1C(=O)O	x	x	x	x	n	x
O=C(NCc1ccccc1)c1cc2ccc(O)cc2oc1=O	x	x	x	x	186.4	x
COCCn1c(C)cc2c(c1=O)C(c1ccco1)C(C#N)=C(N)O2 (stereo unspecified)	117	n	n	112	n	n
O=C(OCN1C(=O)c2ccccc2C1=O)c1ccc(Cl)nc1	x	x	x	x	n	x
CC(=Nc1cccc(O)c1)c1sc2ccccc2c1O	n	n	n	n	29.1	n
CC(=O)c1cccc(NC(=O)Nc2c(C)nn(C)c2C)c1	n	n	n	n	63	n
COC(=O)Cc1c(C)c2ccc(OC(=O)c3ccccc3)cc2oc1=O	n	56	n	n	n	n
Nc1nc2ccccc2n1C(=O)c1ccc(F)cc1	n	n	n	n	n	n
COc1cc2ccc(=O)oc2c(O)c1OCC=C(C)C	62.5	n	n	61.0	n	n
N=c1c2c(-c3ccccc3)c(-c3ccccc3)oc2ncn1CCCN1CCOCC1	n	n	n	n	n	n
N#CC1=C(N)SC(N)=C(C#N)C1c1ccoc1	n	n	n	n	40	n
OCC(Cc1ccccc1)Nc1c2ccccc2nc2ccccc12 (stereo unspecified)	59.3	n	n	60.6	117.6	n
Cn1c(=O)c(/C=C/c2ccccc2)nc2ccccc21	99	n	n	n	53	n
CC(C)NS(=O)(=O)c1ccc(NCCCn2ccnc2)c([N+](=O)[O-])c1	x	x	x	x	n	x
SMILES	Runt-SMMHC FRET	Hck-Nef inh	TNF death inh	Runt-CBFb FRET	RanGTP-Impb inh	L929 necroptosis
N#CC1=C(N)OC2=C(C(=O)CCC2)C1c1cc2c(cc1Br)OCO2 (stereo unspecified)	x	x	x	x	n	x
Cc1ccc(S(=O)(=O)Nc2cccc3ncccc23)cc1	n	n	n	n	n	n
Cc1ccc2nc(=O)c(NNc3ccccc3)cnc2c1	n	94	n	n	x	x
COC(=O)CSC1=C(C#N)C(c2ccc(C(C)C)cc2)CC(=O)N1 (stereo unspecified)	n	n	55.7	n	n	n
CCOc1ccc2nc(N3CCOCC3)nc(C)c2c1	79	n	n	74	58	n
CC(C(=O)Nc1ccncc1)(c1ccccc1)c1ccccc1	n	n	n	n	n	n
COc1cccc(N2CCN(C(=O)C3CCC(=O)N(C4CCCCCC4)C3)CC2)c1 (stereo unspecified)	x	x	x	x	n	x
Cc1ccc(C(=O)NNS(=O)(=O)c2ccc(F)cc2)cc1	x	x	x	x	n	x
COc1ccc(CC2(C)OC(c3ccc([N+](=O)[O-])cc3)=NN2C(C)=O)cc1 (stereo unspecified)	n	n	n	n	n	n

Screening results (PubChem BioAssay)
